# Cl transport mod = KCC2 cotransporter modulators, thallium flux, primary screen, cell-based, HEK293 KCC2, FluoZin-2 fluorescence, MLSMR. KCC2 cells, thallium flux FluoZin-2 fluorescence. B-score of Tl+ flux slope (higher = more flux/activation; lower = inhibition) at 10 µM. actives 2.2% (n = 190,000);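 active = thallium flux slope and its plate-corrected score both differing from the plate sample mean at a set confidence after two filtering rounds, in either direction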;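 note: slope of fluorescence scaled to starting intensity during 10 to 20 s after thallium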
# NPY Y2 blocker = NPY-Y2 receptor antagonists, primary screen, cell-based | actives 0.99% (n = 140,000) | inhibition, % at 2.7 µM | NPY-Y2 expressing cells, antagonist mode | Neuropeptide Y receptor type 2 (Homo sapiens), P49146; in the data active = inhibition above about 17%;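 note: 0% = vehicle with agonist challenge and 100% = reference antagonist with challenge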
# NPY1 pot ag = NPY-Y1 receptor potentiators or agonists, primary screen, cell-based | Neuropeptide Y receptor type 1 (Homo sapiens), P25929 | NPY-Y1 expressing cells, potentiator/agonist activation | activation, % at 3.6 µM | actives 0.37% (n = 220,000); in the data active = activation above about 33%, passing the limit was not always enough;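 note: cells stimulated with NPY at EC10 then isoproterenol at EC100; 0% = low agonist plus stimulus and 100% = saturating agonist plus stimulus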
# Furin inhibitor = human furin inhibitors, primary screen, biochemical, fluorescence intensity; purified furin, fluorogenic substrate cleavage; inhibition, % at 20 µM or 30 µM; P09958; actives 0.061% (n = 220,000); in the data active = inhibition above about 25%
# Target sequence (P09958 108-714 limits assumed): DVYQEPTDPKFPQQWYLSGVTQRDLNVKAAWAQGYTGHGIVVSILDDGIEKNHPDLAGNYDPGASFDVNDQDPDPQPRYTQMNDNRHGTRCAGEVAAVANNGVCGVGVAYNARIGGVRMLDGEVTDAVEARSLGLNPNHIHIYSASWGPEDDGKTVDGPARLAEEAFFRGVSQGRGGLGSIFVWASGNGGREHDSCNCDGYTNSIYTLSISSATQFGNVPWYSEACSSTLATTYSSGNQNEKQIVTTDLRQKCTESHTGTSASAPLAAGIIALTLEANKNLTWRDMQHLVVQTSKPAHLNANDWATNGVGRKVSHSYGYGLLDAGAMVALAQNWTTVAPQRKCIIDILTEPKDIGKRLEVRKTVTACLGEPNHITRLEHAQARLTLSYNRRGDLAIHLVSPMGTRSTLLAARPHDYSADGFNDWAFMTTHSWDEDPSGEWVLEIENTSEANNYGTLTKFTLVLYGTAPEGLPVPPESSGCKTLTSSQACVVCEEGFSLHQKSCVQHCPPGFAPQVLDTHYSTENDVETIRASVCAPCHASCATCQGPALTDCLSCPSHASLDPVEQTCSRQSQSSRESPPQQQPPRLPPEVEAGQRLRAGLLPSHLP
# NPY2 pot ag = NPY-Y2 potentiators or agonists, primary screen, cell-based. actives 0.45% (n = 220,000). Neuropeptide Y receptor type 2 (Homo sapiens), P49146. activation, % at 3.6 µM. cells expressing NPY-Y2, potentiator/agonist read-out; in the data active = activation above about 27%;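 note: cells stimulated with NPY near EC25 plus isoproterenol at EC100; 0% = vehicle plus submaximal agonist and 100% = vehicle plus saturating agonist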
# NPY Y1 blocker = NPY-Y1 receptor antagonists, primary screen, cell-based | Neuropeptide Y receptor type 1 (Homo sapiens), P25929 | HEK293-CNG Y1 cells, membrane potential fluorescence; NPY at EC95, then isoproterenol | inhibition, % at 3.6 µM | actives 1% (n = 200,000) | AID 1040, 2008;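 active = inhibition above the campaign mean inhibition of all tested compounds plus 3 SD, cut at about 20% in these data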;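 note: 0% = DMSO wells given NPY plus isoproterenol and 100% = isoproterenol alone without NPY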
#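 Material: HEK293 cells co-expressing NPY Y1 receptor and cyclic-nucleotide gated channel. Timing: compound incubation 1 h at room temperature, readout 45 min post-stimulation. Signal: fluorescence, membrane potential probe.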
# KCC2 secondary = KCC2 modulators in sodium-free buffer, confirmation, cell-based, HEK293 KCC2, thallium flux, secondary assay. shares compounds with Cl transport mod. FluoZin2 fluorescence; active compounds read high. normalised thallium flux (F/F0 slope) at 10 µM. actives 15% (n = 3,700);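 active = thallium flux slope above the same plate's solvent-only control mean plus 3 SD; inconclusive = the two replicate wells disagree; inactive = no significant difference from solvent-only control wells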
# KCC2 bumet counter = thallium flux persisting under bumetanide in KCC2 cells, confirmation, counter-screen for KCC2 modulator project, cell-based, HEK293 KCC2, FluoZin2, secondary assay 3; shares compounds with Cl transport mod; HEK293-KCC2 + bumetanide/ouabain; active compounds read high; normalized thallium flux at 10 µM; actives 49% (n = 3,700); AID 1714, 2009;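 active = thallium entry rate above the same plate's blocked-transporter control wells by more than 3 SD; inconclusive = the two repeat wells disagree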;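 note: raw slope of fluorescence over initial fluorescence between 10 and 20 s after thallium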
# KCC2 sec2 = KCC2 modulators without ouabain present, confirmation, cell-based, HEK293 KCC2, thallium flux, FluoZin2, secondary assay 2; actives 23% (n = 3,700); thallium flux FluoZin2 fluorescence; actives lie on both sides; F/F0 rise rate, 10–20 s post-thallium; shares compounds with Cl transport mod; normalized thallium flux at 10 µM;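 active = thallium flux slope more than 3 SD above or below the plate's solvent-only control mean, mostly below; inconclusive = the two repeat wells disagreed; inactive = no significant shift from solvent-only controls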;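 note: raw slope with 0.1% DMSO as baseline and bumetanide as block control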
# HEK counter1 = thallium flux modulation in parental HEK cells, confirmation, counter-screen for KCC2 modulator project, cell-based, counterscreen 1; shares compounds with Cl transport mod; HEK293 parental cells, thallium flux FluoZin2, ouabain; baseline-ratio fluorescence slope, 10–20 s after thallium; thallium flux rate (normalised fluorescence) at 10 µM; actives 46% (n = 3,700); AID 1716, 2009;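 active = thallium flux rate significantly above the same plate's solvent-only control wells, beyond their mean plus 3 SD; inconclusive = the two replicate wells gave conflicting results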
# KCC2 ouabain = KCC2 inhibitors and activators, ouabain retest, confirmation, HEK-KCC2 cells | raw Tl+ flux slope (below DMSO = inhibition, above = activation) at 10 µM | actives 48% (n = 3,700) | HEK293-KCC2, thallium flux FluoZin2 fluorescence; bidirectional: low = inhibitor, high = activator | shares compounds with Cl transport mod | AID 1717, 2009;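 active = thallium flux slope beyond 3 SD from same-plate DMSO control mean in most replicates, usually higher, sometimes lower; inconclusive = repeat tests gave conflicting results; inactive = no significant difference from controls in most replicates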;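 note: slope of initial-normalized fluorescence between seconds 10 and 20 after thallium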
# HEK counter2 = native HEK Tl+ uptake effects, second counter-screen – HEK cells, counterscreen 2, counter-screen for KCC2 modulator project, confirmation. actives 33% (n = 3,700). shares compounds with Cl transport mod. HEK293 parental, thallium flux FluoZin-2 fluorescence slope. thallium flux slope at 10 µM. AID 1718, 2009;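 active = thallium flux slope above the same plate's solvent-control mean plus 3 SD in both duplicate wells; inconclusive = duplicate wells that disagreed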;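 note: run without ouabain in cells lacking the KCC2 cotransporter; slope of fluorescence scaled to its starting value between 10 and 20 s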
# Starred values were filed as active, the others as inactive; ? = inconclusive; . = no result shown. The list is not random: actives were taken first. Their share in the collection is about 3.7%.
SMILES,Cl transport mod,NPY Y2 blocker,NPY1 pot ag,Furin inhibitor,NPY2 pot ag,NPY Y1 blocker,KCC2 secondary,KCC2 bumet counter,KCC2 sec2,HEK counter1,KCC2 ouabain,HEK counter2
Cc1ccccc1NC(=S)N/N=C/C(C)c1ccccc1 (stereo unspecified),14*,.,1,-25,-2,-3,0.0051,0.027*,0.032,0.015*,?,0.018*
O=C(NC(=S)Nc1ccc(CN2CCOCC2)cc1)c1ccco1,11*,.,-13,-16,1,.,?,0.034*,0.034,0.013*,0.039*,0.012*
CC(C)(C)c1csc(NNC(=O)c2ccc(Cl)cc2)n1,24*,.,4,-20,6,.,0.01,0.03*,0.035,0.037*,0.032*,0.014*
c1csc(-c2nn3c(Cn4cnc5ccccc54)nnc3s2)c1,0.14,2,-17,-11,0,4,.,.,.,.,.,.
C=CCN(CC=C)C(=S)Nc1cc(Cl)ccc1OC,-0.2,.,4,-33,-5,8,.,.,.,.,.,.
C=CCOC(=O)/C(=C\C=C\c1ccccc1)NC(=O)c1ccccc1,-3.7,3,5,-1,-6,2,.,.,.,.,.,.
O=C(NCCOC12CC3CC(CC(C3)C1)C2)c1cccc(Br)c1,1.6,2,-26,-13,-26,4,.,.,.,.,.,.
Cc1cccc(C(=O)N/N=C/c2cc(Br)c(Br)o2)c1,0.061,5,-29,-20,-3,1,0.009,0.017*,0.033,0.0091*,?,0.0094
Cc1ccc(/C(O)=C/C(=O)C(=O)NC23CC4CC(CC(C4)C2)C3)cc1,86*,.,-26,-17,-6,.,0.01,0.075*,0.038,?,0.055*,0.02*
CCCOC(=O)c1ccc(Cl)c(NC(=O)c2cccnc2)c1,.,.,0,-13,-11,1,.,.,.,.,.,.
O=C(Nc1nc(-c2ccccn2)cs1)c1ccc(Cl)s1,37*,3,7,-17,7,-1,0.0056,0.06*,0.06*,0.06*,0.054*,0.063*
N=C1N(/N=C/c2ccccc2)C(=Nc2ccccc2)C(=S)N1c1ccccc1,0.19,5,8,-7,-5,3,.,.,.,.,.,.
O=c1[nH]c(CSc2nc(-c3ccccc3)cs2)nc2ccccc12,-0.21,7,-8,1,-6,11,.,.,.,.,.,.
C/C(=N/OCO/N=C(/C)c1ccc(F)cc1)c1ccc(F)cc1,1.4,9,-21,-13,4,3,.,.,.,.,.,.
